From ChEMBL document CHEMBL3817733, “Discovery of a novel small molecule agonist scaffold for the APJ receptor” (Bioorg Med Chem, 2016) come the findings set out here.

The target of assay [1] is T1, Apelin receptor (Homo sapiens, UniProt P35414).
T1 sequence (P35414 whole entry): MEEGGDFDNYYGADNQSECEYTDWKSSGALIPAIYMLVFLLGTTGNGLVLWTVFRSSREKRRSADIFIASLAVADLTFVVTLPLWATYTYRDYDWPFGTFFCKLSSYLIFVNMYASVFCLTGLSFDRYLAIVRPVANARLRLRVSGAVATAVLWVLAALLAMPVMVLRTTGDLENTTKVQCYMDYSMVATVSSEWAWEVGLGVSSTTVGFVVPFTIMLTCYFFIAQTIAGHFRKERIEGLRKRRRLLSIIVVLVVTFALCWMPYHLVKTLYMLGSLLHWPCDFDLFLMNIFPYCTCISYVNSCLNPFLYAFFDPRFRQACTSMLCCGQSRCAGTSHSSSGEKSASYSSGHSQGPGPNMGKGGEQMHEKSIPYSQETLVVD
As to the kind of experiment: Agonist activity at human APJ receptor expressed in cells c-expressing Galphaq16 assessed as calcium mobilization by FLIPR assay. Format: functional, cell-based. Put shortly:
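Human APJ-Gαq16 stable cells lifted non-enzymatically, plated 30,000/well, grown 24 h at 37 C to confluence. Loaded with Calcium 5 dye in HBSS with 20 mM HEPES, 1% BSA, 10 µM probenecid, 1 h at 37 C. FLIPR Tetra read ~17 sec baseline, then added agonist at 10x; pyr-apelin-13 as reference.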

Assay [2] has as its target T1, Apelin receptor. Description: Displacement of [125I]-apelin13 from human APJ receptor expressed in CHOK1 cell membranes after 2 hrs by scintillation counting. Also noted: species or system CHO-K1.
In assay [3] the target is Neurotensin receptor type 1 (Rattus norvegicus) (UniProt P20789). Description: Agonist activity at rat NTS1 receptor expressed in CHOK1 cells assessed as calcium mobilization by FLIPR assay. In kind it is functional, cell-based. Conditions: CHO-K1.
Sequence of Neurotensin receptor type 1 (Rattus norvegicus) (P20789 whole entry): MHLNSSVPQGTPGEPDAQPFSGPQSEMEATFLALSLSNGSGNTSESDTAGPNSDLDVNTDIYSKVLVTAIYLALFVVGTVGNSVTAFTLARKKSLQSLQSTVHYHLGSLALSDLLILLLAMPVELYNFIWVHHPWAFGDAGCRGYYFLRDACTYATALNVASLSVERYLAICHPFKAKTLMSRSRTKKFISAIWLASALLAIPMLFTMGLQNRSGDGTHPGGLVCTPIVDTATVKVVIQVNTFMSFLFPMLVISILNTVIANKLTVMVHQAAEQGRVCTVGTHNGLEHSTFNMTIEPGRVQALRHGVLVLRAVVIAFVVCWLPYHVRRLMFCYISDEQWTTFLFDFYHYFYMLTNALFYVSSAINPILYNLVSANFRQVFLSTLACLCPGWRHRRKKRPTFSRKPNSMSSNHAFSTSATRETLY
Assay [4] shares this target. Description: Antagonist activity against rat NTS1 receptor expressed in CHOK1 cells assessed as calcium mobilization by FLIPR assay. Format: functional, cell-based. Conditions: CHO-K1.
Assay [5] concerns the target T2, Neurotensin receptor type 2 (Rattus norvegicus) (UniProt Q63384).
T2 sequence (whole entry): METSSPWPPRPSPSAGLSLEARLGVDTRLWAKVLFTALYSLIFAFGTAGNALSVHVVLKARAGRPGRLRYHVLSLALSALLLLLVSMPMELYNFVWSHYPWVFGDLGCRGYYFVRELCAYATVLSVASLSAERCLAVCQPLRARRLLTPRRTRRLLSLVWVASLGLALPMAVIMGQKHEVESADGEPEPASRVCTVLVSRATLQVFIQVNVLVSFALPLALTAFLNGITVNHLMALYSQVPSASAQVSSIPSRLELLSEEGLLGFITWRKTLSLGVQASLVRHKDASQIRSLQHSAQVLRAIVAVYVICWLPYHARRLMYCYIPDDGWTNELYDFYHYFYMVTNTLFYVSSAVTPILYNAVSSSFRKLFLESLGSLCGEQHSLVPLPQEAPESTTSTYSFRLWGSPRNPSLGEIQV
As to the kind of experiment: (§1) Partial agonist activity at rat NTS2 receptor expressed in CHOK1 cells assessed as calcium mobilization by FLIPR assay. In kind it is functional, cell-based. Conditions: CHO-K1.

Assay [6] concerns the target T3, Neurotensin receptor type 2 (Rattus norvegicus, UniProt Q63384).
T3 sequence (Q63384 whole entry): T2 sequence (whole entry)
The assay is described as §1. Format: functional, cell-based, CHO-K1.

Calls of active or inactive are those of the source. The rule behind the calls is not given here. Some results are limits rather than exact numbers.

For `COc1cccc(OC)c1-c1cc(C(=O)NC2(C(=O)O)C3CC4CC(C3)CC2C4)nn1-c1ccc(F)cc1` (configuration not stated), the EC50 at Apelin receptor [1] is more than 30 µM.
On the same count and under the same terms, to `COc1cccc(OC)c1-c1cc(C(=O)NC2(C(=O)O)CCCCC2)nn1-c1ccc(F)cc1` belongs more than 30 µM; to `Cc1cc(C(=O)N[C@H](C(=O)O)C2CCCCC2)nn1-c1ccc(F)cc1`, more than 30 µM; to `COc1cccc(OC)c1-c1cc(C(=O)N[C@H](C(=O)NCc2ccccc2)C2CCCCC2)nn1-c1ccc(F)cc1`, more than 30 µM.
Regarding `COc1cccc(OC)c1-c1cc(C(=O)N2CC[C@H](C(=O)O)C2)nn1-c1ccc(F)cc1`, the EC50 at Apelin receptor [1] was more than 30 µM.
Same read-out and setting: to `COc1cccc(OC)c1-c1cc(C(=O)N[C@@H](CC(C)C)C(=O)O)nn1-c1ccc(F)cc1` belongs more than 30 µM.
As to `COc1cccc(OC)c1-c1cc(C(=O)N[C@H](CC(=O)O)CC(C)C)nn1-c1ccc(F)cc1`, the EC50 on Apelin receptor [1] is 9.4 µM. On Apelin receptor [2], the affinity corresponds to a Ki of 0.6 µM.
For `O=C(N[C@H](C(=O)O)C1CCCCC1)c1cc(-c2ccccc2)n(-c2ccc(F)cc2)n1`, the EC50 on Apelin receptor [1] is more than 30 µM.
Regarding `COc1cccc(OC)c1-c1cc(C(=O)NCC2CCCCC2)nn1-c1ccc(F)cc1`, the EC50 on Apelin receptor [1] is more than 30 µM.
For `COc1cccc(OC)c1-c1cc(C(=O)N[C@H](C(=O)NCC(=O)O)C2CCCCC2)nn1-c1ccc(F)cc1`, on Apelin receptor [1], the EC50 is more than 30 µM.
Turning to `COc1cccc(OC)c1-c1cc(C(=O)N[C@@H](C(=O)O)C2CCCCC2)nn1-c1ccc(F)cc1`, the EC50 at Apelin receptor [1] was more than 30 µM.
Regarding `COc1cccc(OC)c1-c1cc(C(=O)N[C@H](C(=O)O)c2ccccc2)nn1-c1ccc(F)cc1`, the EC50 at Apelin receptor [1] was more than 30 µM.
As for `COc1cccc(OC)c1-c1cc(C(=O)N[C@H](C(=O)N(C)C)C2CCCCC2)nn1-c1ccc(F)cc1`, at Apelin receptor [1], the EC50 is more than 30 µM.
As for `COc1cccc(OC)c1-c1cc(C(=O)N[C@H]2CC[C@H](C(=O)O)CC2)nn1-c1ccc(F)cc1`, the EC50 at Apelin receptor [1] is more than 30 µM.
Take `COc1cccc(OC)c1-c1cc(C(=O)N[C@H](C(=O)O)C(C)C)nn1-c1ccc(F)cc1`: the EC50 on Apelin receptor [1] was more than 30 µM.
Consider `COc1cccc(OC)c1-c1cc(C(=O)NC(CC(=O)O)C2CCCCC2)nn1-c1ccc(F)cc1` (single isomer, unassigned), for which the result in assay [3] and in assay [4] was inactive. For the same molecule, the maximal response (Emax) in assay [5] worked out at 57%.
In the case of `COC(=O)[C@@H](NC(=O)c1cc(-c2c(OC)cccc2OC)n(-c2ccc(F)cc2)n1)C1CCCCC1`, the EC50 at Apelin receptor [1] was more than 30 µM.
As to `COc1cccc(OC)c1-c1cc(C(=O)N[C@H](C(=O)NO)C2CCCCC2)nn1-c1ccc(F)cc1`, the EC50 at Apelin receptor [1] was more than 30 µM.
For `COc1cccc(OC)c1-c1cc(C(=O)N[C@@H](Cc2ccccc2)C(=O)O)nn1-c1ccc(F)cc1`, the EC50 at Apelin receptor [1] is more than 30 µM.
Consider `COC(=O)CNC(=O)[C@@H](NC(=O)c1cc(-c2c(OC)cccc2OC)n(-c2ccc(F)cc2)n1)C1CCCCC1`, for which the EC50 on Apelin receptor [1] is more than 30 µM.
As for `COc1cccc(OC)c1-c1cc(C(=O)N[C@@H](CCC(N)=O)C(=O)O)nn1-c1ccc(F)cc1`, the EC50 on Apelin receptor [1] is more than 30 µM.
Regarding `COc1cccc(OC)c1-c1cc(C(=O)N[C@@H](CCc2ccccc2)CC(=O)O)nn1-c1ccc(F)cc1`, the EC50 at Apelin receptor [1] came to 3 µM. For the same molecule, at Apelin receptor [2], the Ki amounted to 3 µM.
As for `COc1cccc(OC)c1-c1cc(C(=O)N[C@@H](CCCCN)C(=O)O)nn1-c1ccc(F)cc1`, the concentration giving a half-maximal response (EC50) at Apelin receptor [1] was more than 30 µM.
With `COc1cccc(OC)c1-c1cc(C(=O)N[C@@H](CCCCNC(=O)OC(C)(C)C)C(=O)O)nn1-c1ccc(F)cc1`, the EC50 on Apelin receptor [1] is more than 30 µM.
In the case of `COc1cccc(OC)c1-c1cc(C(=O)N[C@H](C(=O)O)C2CCCCC2)n(-c2ccc(F)cc2)n1`, the EC50 at Apelin receptor [1] is more than 30 µM.
In the case of `COc1cccc(OC)c1-c1cc(C(=O)N[C@@H](CCC2CCCCC2)CC(=O)O)nn1-c1ccc(F)cc1`, the outcome in assay [3] and in assay [4] was inactive. The maximal response (Emax) in assay [5] came to 23%. The EC50 in assay [6] is 3.41 µM.
On to `COc1cccc(OC)c1-c1cc(C(=O)N[C@H](C(N)=O)C2CCCCC2)nn1-c1ccc(F)cc1`, for which the concentration for a half-maximal effect (EC50) at Apelin receptor [1] was more than 30 µM.
`COc1cccc(OC)c1-c1cc(C(=O)Nc2ccccc2C(=O)O)nn1-c1ccc(F)cc1`: the EC50 at Apelin receptor [1] was more than 30 µM.
Take `COc1cccc(O)c1-c1cc(C(=O)N[C@H](C(=O)O)C2CCCCC2)nn1-c1ccc(F)cc1`: at Apelin receptor [1], the EC50 was more than 30 µM.
On the same count and under the same terms, to `O=C(N[C@H](C(=O)O)C1CCCCC1)c1cc(-c2c(O)cccc2O)n(-c2ccc(F)cc2)n1` belongs more than 30 µM.
